B1: OXA-48 class D β-lactamase (enzyme)
chain: KEWQENKSWNAHFTEHKSQGVVVLWNENKQQGFTNNLKRANQAFLPASTFKIPNSLIALDLGVVKDEHQVFKWDGQTRDIATWNRDHNLITAMKYSVVPVYQEFARQIGEARMSKMLHAFDYGNEDISGNVDSFWLDGGIRISATEQISFLRKLYHNKLHVSERSQRIVKQAMLTEANGDYIIRAKTGYSTRIEPKIGWWVGWVELDDNVWFFAMNMDMPTSDGLGLRQAITKEVLKQEKIIP

What was measured:
OXA-163 = OXA-163 (Klebsiella pneumoniae, UniProt Q6XEC0, DEL214-217/S212D); assay: Steady-state enzyme kinetics of substrate hydrolysis by OXA-163; format: biochemical, Klebsiella pneumoniae and Enterobacter cloacae; conditions: for Km / kcat: 30°C, 50 mM sodium phosphate pH 7.2, 15 mM sodium bicarbonate
Method in brief: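 OXA-163 was purified from induced culture supernatant (0.4 mM IPTG, 23°C, 20 h) by zinc-chelate chromatography and size exclusion, and quantified at A280. Hydrolysis was followed by UV at 260 nm (ceftazidime, cefotaxime), 262 nm (cephalothin), 298 nm (meropenem), or 299 nm (imipenem, doripenem, […]). Data were fitted to Michaelis–Menten; where Vmax was unreachable, kcat/Km came from a first-order fit.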

OXA-48 = OXA-48 (Klebsiella pneumoniae, UniProt Q6XEC0); assay: Steady-state enzyme kinetics of substrate hydrolysis by OXA-48; format: biochemical; conditions: for OXA-48 kcat/Km value smaller compared to imipenem: relative to imipenem kcat/Km
[1] = tested on: class D β-lactamases (DBLs); conditions: in vitro; cited from earlier work
[2] = molecular target: OXA-163 class D β-lactamase (Klebsiella pneumoniae and Enterobacter cloacae); assay: SEC
[3] = molecular target: OXA-163 class D β-lactamase (Klebsiella pneumoniae and Enterobacter cloacae); assay: crystal structure
[4] = molecular target: OXA-163 class D β-lactamase (Klebsiella pneumoniae and Enterobacter cloacae); assay: crystal structure; remark: listed apart in the source
SEC = molecular target: the molecule itself; assay: SEC

Molecule | Km (OXA-163; OXA-163) [µM] | kcat (OXA-163; OXA-163) [s⁻¹] | also measured
CO/N=C(\C(=O)N[C@@H]1C(=O)N2C(C(=O)O)=C(COC(C)=O)CS[C@H]12)c1csc(N)n1 [Cefotaxime, cefotaxime] | 36 ± 11 | 14 ± 1 | –
CC(C)(O/N=C(\C(=O)N[C@@H]1C(=O)N2C(C(=O)[O-])=C(C[n+]3ccccc3)CS[C@H]12)c1csc(N)n1)C(=O)O [Ceftazidime, ceftazidime] | > 1000 | – | hydrolysis by OXA-48 (steady-state kinetics analysis) (OXA-48): does not hydrolyze; hydrolysis by OXA-163 (OXA-163; OXA-163): does hydrolyze
CC(=O)OCC1=C(C(=O)O)N2C(=O)[C@@H](NC(=O)Cc3cccs3)[C@H]2SC1 [Cephalothin, cephalothin] | 3.4 ± 0.4 | 1.7 ± 0.1 | –
C[C@@H](O)[C@H]1C(=O)N2C(C(=O)O)=C(S[C@@H]3CN[C@H](CNS(N)(=O)=O)C3)[C@H](C)[C@H]12 [Doripenem, doripenem] | 5 ± 0.4 | 0.018 ± 0.001 | OXA-48 kcat/Km value smaller compared to imipenem (OXA-48): 56 fold
C[C@@H](O)[C@H]1C(=O)N2C(C(=O)O)=C(SCCN=CN)C[C@H]12 [Imipenem, imipenem] | 3.6 ± 1 | 0.004 ± 0.001 | drop in the catalytic efficiency of OXA-163 in comparison to OXA-48 (OXA-163; kcat/Km OXA-48 versus OXA-163): 820 fold
C[C@@H](O)[C@H]1C(=O)N2C(C(=O)O)=C(S[C@@H]3CN[C@H](C(=O)N(C)C)C3)[C@H](C)[C@H]12 [Meropenem, meropenem] | 5.3 ± 0.5 | 0.021 ± 0.001 | OXA-48 kcat/Km value smaller compared to imipenem (OXA-48): 53 fold
[Cl-].[Na+] [NaCl, sodium chloride] | – | – | sodium chloride concentration at which most DBLs are fully inhibited [1]: 100 mM
O=C(Cc1cccs1)N[C@@H]1C(=O)N2C(C(=O)O)=C(/C=C/c3ccc([N+](=O)[O-])cc3[N+](=O)[O-])CS[C@H]12 [Nitrocefin, nitrocefin] | 19 ± 8 | 34 ± 2 | –
OXA-163 class D β-lactamase (enzyme) | – | – | stoichiometry N [2]: 2; stoichiometry N [3]: 2; stoichiometry N [4]: 2
B1 | – | – | stoichiometry N (SEC): 2
